# Measurements: ChEMBL document CHEMBL5678799 (Biochem J, 2009)
# Activity calls are given as the source filed them. The calls are words filed in the database; no cut-off is given here.
# Legend:
# [1] = target: CDK2/Cyclin A2 (Homo sapiens) (UniProt P24941+P20248); test: Inhibition of recombinant human N-terminal GST-tagged CDK2 (2 to 298 residues)/N-terminal GST-tagged Cyclin A2 (171 to 432 residues) expressed in Escherichia coli assessed as remaining activity at 10 uM using YSPTSPSYSPTSPSYSPTSPKKK as substrate incubated for 30 mins in presence of [gamma-33P]ATP by filter binding method relative to control
# Summary of the method: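 Incubations ran robotically for 30 min at room temperature (21 °C) under linear conditions. Results are percent activity remaining versus controls without compound, as the mean of triplicates ± S.D.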
# [2] = target: Insulin-like growth factor 1 receptor (Homo sapiens) (UniProt P08069); test: Inhibition of recombinant human N-terminal His6-tagged IGF1R (954 to 1367 residues) expressed in baculovirus infected Sf21 cells assessed as remaining activity at 1 uM using KKKSPGEYVNIEFG as substrate incubated for 30 mins in presence of [gamma-33P]ATP by filter binding method relative to control
# Summary of the method: (§1)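 Radiometric kinase panel run robotically at room temperature (21 °C) for 30 min, linear in time and enzyme. […] Activity is expressed as percent of control without compound, from triplicate determinations ± S.D.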
# [3] = target: Inhibitor of nuclear factor kappa-B kinase subunit epsilon (Homo sapiens) (UniProt Q14164); test: Inhibition of recombinant human N-terminal GST-tagged IKKepsilon (1 to 716 residues) expressed in baculovirus infected Sf21 cells assessed as remaining activity at 1 uM using MBP as substrate incubated for 30 mins in presence of [gamma-33P]ATP by filter binding method relative to control
# Summary of the method: (§2)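 Incubation was 30 min at room temperature (21 °C) under conditions linear with time and enzyme amount. Activity is reported as percent of control lacking compound, triplicate mean ± S.D.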
# [4] = target: Serine/threonine-protein kinase Nek2 (Homo sapiens) (UniProt P51955); test: Inhibition of recombinant human N-terminal His6-tagged NEK2A (1 to 445 residues) expressed in baculovirus infected Sf21 cells assessed as remaining activity at 1 uM using RFRRSRRMI as substrate incubated for 30 mins in presence of [gamma-33P]ATP by filter binding method relative to control
# Chain of Serine/threonine-protein kinase Nek2 (Homo sapiens) (P51955 whole entry, the tested form may be a part): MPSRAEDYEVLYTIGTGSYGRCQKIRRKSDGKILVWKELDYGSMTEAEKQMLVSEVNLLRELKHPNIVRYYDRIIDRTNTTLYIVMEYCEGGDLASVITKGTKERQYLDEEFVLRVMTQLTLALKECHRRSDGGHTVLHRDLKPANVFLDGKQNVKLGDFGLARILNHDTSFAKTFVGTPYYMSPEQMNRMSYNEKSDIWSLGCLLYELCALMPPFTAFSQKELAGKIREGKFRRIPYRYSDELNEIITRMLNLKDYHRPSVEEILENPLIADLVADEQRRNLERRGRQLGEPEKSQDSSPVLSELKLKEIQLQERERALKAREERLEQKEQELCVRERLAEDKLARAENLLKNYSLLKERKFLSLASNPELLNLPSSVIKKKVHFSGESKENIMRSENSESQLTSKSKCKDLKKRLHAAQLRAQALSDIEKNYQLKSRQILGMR
# [5] = target: Serine/threonine-protein kinase PAK 6 (Homo sapiens) (UniProt Q9NQU5); test: Inhibition of recombinant human N-terminal GST-tagged PAK6 (2 to 681 residues) expressed in Escherichia coli assessed as remaining activity at 1 uM using RRRLSFAEPG as substrate incubated for 30 mins in presence of [gamma-33P]ATP by filter binding method relative to control
# Chain of Serine/threonine-protein kinase PAK 6 (Homo sapiens) (Q9NQU5 whole entry, looked up, the tested form may be a part): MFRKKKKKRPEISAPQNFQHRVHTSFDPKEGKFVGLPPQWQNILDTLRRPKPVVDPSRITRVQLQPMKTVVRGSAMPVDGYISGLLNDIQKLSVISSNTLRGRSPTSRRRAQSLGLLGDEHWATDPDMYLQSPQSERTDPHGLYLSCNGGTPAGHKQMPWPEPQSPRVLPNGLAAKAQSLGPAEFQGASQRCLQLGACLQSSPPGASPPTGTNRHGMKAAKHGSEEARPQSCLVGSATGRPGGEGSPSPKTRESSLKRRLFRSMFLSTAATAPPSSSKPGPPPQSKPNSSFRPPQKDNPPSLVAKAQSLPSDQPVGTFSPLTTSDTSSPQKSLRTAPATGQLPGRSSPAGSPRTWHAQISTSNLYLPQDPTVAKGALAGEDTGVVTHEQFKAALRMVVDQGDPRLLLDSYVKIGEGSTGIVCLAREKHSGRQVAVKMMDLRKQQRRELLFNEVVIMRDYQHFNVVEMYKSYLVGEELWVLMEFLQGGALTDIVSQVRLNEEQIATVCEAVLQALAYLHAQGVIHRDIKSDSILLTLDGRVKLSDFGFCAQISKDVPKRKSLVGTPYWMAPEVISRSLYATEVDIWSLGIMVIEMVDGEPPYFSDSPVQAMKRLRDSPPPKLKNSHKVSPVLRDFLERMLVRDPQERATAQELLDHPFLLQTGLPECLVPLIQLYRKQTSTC
# Summary of the method: (§3)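 Panel assays were run for 30 min at 21 °C, within the linear range for time and enzyme. […] Results are percent activity remaining relative to compound-free control, averaged from triplicate ± S.D.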
# [6] = target: 3-phosphoinositide-dependent protein kinase 1 (Homo sapiens) (UniProt O15530); test: Inhibition of recombinant human His6-tagged PDK1 (52 to 556 residues) expressed in baculovirus infected Sf21 cells assessed as remaining activity at 1 uM using PDKtide as substrate incubated for 30 mins in presence of [gamma-33P]ATP by filter binding method relative to control
# Chain of 3-phosphoinositide-dependent protein kinase 1 (Homo sapiens) (O15530 whole entry, the tested form may be a part): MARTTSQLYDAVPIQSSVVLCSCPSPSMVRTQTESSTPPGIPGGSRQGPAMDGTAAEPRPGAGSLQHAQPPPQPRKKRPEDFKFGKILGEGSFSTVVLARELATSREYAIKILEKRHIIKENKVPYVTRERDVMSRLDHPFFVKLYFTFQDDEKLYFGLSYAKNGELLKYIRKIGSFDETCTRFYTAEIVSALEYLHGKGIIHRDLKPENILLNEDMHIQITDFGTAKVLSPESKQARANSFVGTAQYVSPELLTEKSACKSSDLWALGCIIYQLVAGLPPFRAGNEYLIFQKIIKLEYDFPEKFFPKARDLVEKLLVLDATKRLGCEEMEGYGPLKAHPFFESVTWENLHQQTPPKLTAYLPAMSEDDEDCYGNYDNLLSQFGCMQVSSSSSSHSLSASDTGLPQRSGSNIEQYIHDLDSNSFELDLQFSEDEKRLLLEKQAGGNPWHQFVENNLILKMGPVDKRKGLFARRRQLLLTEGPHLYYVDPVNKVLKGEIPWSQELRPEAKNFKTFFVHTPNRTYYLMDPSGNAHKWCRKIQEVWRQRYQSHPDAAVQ
# Summary of the method: (§4)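 Robotic radiometric panel assay, 30 min at room temperature (21 °C), with 10 mM magnesium acetate. […] Compound at 1 or 10 µM. Residual activity expressed relative to compound-free control; triplicate average ± S.D.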
# [7] = target: Serine/threonine-protein kinase Chk1 (Homo sapiens) (UniProt O14757); test: Inhibition of recombinant human N-terminal GST-tagged CHK1 (1 to 476 residues) expressed in baculovirus infected Sf21 cells assessed as remaining activity at 10 uM using CHKtide as substrate incubated for 30 mins in presence of [gamma-33P]ATP by filter binding method relative to control; summary of the method: as §4
# Chain of Serine/threonine-protein kinase Chk1 (Homo sapiens) (O14757 whole entry, the tested form may be a part): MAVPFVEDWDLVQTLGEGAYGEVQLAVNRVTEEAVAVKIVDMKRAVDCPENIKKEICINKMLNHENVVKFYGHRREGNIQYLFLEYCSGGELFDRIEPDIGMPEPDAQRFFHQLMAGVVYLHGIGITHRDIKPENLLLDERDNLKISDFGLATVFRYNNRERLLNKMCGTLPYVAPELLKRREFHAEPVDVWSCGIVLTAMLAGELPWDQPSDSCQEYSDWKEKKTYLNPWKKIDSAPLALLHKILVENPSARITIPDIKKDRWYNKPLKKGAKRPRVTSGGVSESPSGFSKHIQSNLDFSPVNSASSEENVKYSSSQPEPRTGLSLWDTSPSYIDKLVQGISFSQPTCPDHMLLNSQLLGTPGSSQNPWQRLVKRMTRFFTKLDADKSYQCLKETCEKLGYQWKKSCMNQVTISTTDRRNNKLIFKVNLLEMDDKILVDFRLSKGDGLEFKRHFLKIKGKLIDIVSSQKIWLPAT
# [8] = target: Homeodomain-interacting protein kinase 2 (Homo sapiens) (UniProt Q9H2X6); test: Inhibition of recombinant human N-terminal GST-tagged HIPK2 (165 to 564 residues) expressed in Escherichia coli assessed as remaining activity at 10 uM using MBP as substrate incubated for 30 mins in presence of [gamma-33P]ATP by filter binding method relative to control; summary of the method: as §1
# [9] = target: Maternal embryonic leucine zipper kinase (Homo sapiens) (UniProt Q14680); test: Inhibition of recombinant human N-terminal GST/C-terminal His6-tagged MELK (2 to 651 residues) expressed in Escherichia coli assessed as remaining activity at 10 uM using KKLNRTLSFAEPG as substrate incubated for 30 mins in presence of [gamma-33P]ATP by filter binding method relative to control; summary of the method: as §2
# [10] = target: MAP kinase-interacting serine/threonine-protein kinase 2 (Homo sapiens) (UniProt Q9HBH9); test: Inhibition of recombinant human N-terminal GST/C-terminal His6-tagged MNK2alpha (2 to 465 residues) expressed in Escherichia coli assessed as remaining activity at 10 uM using eIF4E as substrate incubated for 30 mins in presence of [gamma-33P]ATP by filter binding method relative to control
# Chain of MAP kinase-interacting serine/threonine-protein kinase 2 (Homo sapiens) (Q9HBH9 whole entry, looked up, the tested form may be a part): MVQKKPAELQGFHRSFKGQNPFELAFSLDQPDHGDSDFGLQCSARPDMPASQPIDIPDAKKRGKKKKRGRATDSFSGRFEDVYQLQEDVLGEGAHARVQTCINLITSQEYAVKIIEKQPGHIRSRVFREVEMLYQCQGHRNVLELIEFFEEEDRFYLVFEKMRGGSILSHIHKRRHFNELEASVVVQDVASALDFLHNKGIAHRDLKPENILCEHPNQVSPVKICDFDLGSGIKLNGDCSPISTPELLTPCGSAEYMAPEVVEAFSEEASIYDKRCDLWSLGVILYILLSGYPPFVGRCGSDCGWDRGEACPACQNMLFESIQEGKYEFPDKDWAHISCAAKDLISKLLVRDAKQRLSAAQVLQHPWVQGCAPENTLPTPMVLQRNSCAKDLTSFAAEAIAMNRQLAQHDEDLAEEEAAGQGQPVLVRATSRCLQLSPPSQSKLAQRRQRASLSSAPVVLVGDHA
# [11] = target: Serine/threonine-protein kinase PAK 4 (Homo sapiens) (UniProt O96013); test: Inhibition of recombinant human N-terminal GST-tagged PAK4 (2 to 519 residues) expressed in Escherichia coli assessed as remaining activity at 10 uM using RRRLSFAEPG as substrate incubated for 30 mins in presence of [gamma-33P]ATP by filter binding method relative to control; summary of the method: as §1
# Chain of Serine/threonine-protein kinase PAK 4 (Homo sapiens) (O96013 whole entry, looked up, the tested form may be a part): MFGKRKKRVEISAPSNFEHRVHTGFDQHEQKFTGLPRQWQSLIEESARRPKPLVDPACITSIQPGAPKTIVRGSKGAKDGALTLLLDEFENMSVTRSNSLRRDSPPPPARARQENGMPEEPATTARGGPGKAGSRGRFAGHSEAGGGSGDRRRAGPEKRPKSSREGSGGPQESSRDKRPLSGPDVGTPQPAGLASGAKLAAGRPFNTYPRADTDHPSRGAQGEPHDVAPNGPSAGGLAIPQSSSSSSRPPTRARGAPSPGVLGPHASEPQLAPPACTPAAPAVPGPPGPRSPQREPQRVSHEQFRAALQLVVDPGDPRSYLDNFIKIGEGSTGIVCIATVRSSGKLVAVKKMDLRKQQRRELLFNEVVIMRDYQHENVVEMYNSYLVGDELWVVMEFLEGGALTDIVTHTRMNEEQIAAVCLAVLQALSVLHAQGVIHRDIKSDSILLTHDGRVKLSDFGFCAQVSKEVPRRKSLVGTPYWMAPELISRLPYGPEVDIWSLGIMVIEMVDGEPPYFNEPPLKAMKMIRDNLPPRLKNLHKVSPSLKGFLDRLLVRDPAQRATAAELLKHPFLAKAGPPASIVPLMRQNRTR
# [12] = target: Serine/threonine-protein kinase PAK 5 (Homo sapiens) (UniProt Q9P286); test: Inhibition of recombinant human N-terminal GST-tagged PAK5 (2 to 719 residues) expressed in Escherichia coli assessed as remaining activity at 10 uM using RRRLSFAEPG as substrate incubated for 30 mins in presence of [gamma-33P]ATP by filter binding method relative to control; summary of the method: as §3
# [13] = target: Serine/threonine-protein kinase pim-3 (Homo sapiens) (UniProt Q86V86); test: Inhibition of recombinant human N-terminal His6-tagged PIM3 (2 to 326 residues) expressed in baculovirus infected Sf21 cells assessed as remaining activity at 10 uM using RSRHSSYPAGT as substrate incubated for 30 mins in presence of [gamma-33P]ATP by filter binding method relative to control
# [14] = target: Vascular endothelial growth factor receptor 1 (Homo sapiens) (UniProt P17948); test: Inhibition of recombinant human N-terminal GST-tagged VEGFR1 (784 to 1338 residues) expressed in baculovirus infected Sf21 cells assessed as remaining activity at 10 uM using KKKSPGEYVNIEFG as substrate incubated for 30 mins in presence of [gamma-33P]ATP by filter binding assay relative to control; summary of the method: as §3
# Chain of Vascular endothelial growth factor receptor 1 (Homo sapiens) (P17948 whole entry, the tested form may be a part): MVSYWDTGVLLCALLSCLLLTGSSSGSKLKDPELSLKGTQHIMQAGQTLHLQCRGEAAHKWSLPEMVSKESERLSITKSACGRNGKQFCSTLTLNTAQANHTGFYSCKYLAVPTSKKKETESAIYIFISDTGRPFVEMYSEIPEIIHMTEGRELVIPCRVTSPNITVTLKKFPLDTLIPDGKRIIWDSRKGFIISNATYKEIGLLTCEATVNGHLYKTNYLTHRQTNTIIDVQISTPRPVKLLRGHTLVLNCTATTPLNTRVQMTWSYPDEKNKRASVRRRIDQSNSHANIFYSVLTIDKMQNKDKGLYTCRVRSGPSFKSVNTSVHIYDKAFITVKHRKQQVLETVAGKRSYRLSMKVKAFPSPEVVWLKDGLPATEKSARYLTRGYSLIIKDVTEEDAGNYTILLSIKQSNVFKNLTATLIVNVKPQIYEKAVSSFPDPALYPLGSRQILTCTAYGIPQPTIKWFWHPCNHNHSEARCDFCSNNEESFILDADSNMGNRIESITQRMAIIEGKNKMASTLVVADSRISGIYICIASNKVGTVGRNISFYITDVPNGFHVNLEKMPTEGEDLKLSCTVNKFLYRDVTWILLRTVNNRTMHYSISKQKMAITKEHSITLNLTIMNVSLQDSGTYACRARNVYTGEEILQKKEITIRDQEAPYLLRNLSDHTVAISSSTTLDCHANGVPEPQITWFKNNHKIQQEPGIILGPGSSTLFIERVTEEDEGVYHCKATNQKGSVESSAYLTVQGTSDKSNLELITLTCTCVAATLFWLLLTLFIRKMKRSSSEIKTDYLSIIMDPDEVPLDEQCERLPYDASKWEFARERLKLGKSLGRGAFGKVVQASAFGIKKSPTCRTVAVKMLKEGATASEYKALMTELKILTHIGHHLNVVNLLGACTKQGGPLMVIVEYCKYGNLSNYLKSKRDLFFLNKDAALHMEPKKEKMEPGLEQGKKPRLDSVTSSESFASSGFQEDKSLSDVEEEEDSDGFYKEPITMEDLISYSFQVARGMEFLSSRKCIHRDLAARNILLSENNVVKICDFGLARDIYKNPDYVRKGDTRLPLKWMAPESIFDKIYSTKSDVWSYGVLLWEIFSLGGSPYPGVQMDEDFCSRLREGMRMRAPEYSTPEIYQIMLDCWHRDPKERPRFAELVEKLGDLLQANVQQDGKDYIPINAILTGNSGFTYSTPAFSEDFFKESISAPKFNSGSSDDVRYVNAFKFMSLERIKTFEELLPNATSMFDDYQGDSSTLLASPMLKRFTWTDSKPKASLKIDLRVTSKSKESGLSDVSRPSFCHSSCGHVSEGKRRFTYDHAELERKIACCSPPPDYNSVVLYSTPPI
# MEF = test: Inhibition of mTORC2 in serum starved mLST8 knockout MEF cells assessed as reduction IGF1-stimulated AKT phosphorylation at Thr308 residue at 100 to 1000 nM incubated for 20 mins by immunoblot analysis; assay type: cell-based; conditions: Mus musculus, dose 100-1000 nM
# Summary of the method: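 Serum withdrawn 16 h. Inhibitor or vehicle given 30 min before stimulation with 50 ng/ml IGF-1 for 20 min. Lysed in Tris lysis buffer and immunoblotted for Akt Thr308 phosphorylation with ECL detection. Applies to HEK-293 and to wild-type, Rictor, Sin1 or mLST8 knockout MEFs. Three independent experiments.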
# mTORC2 (Homo sapiens) = mTORC2 (Homo sapiens) (UniProt P42345+Q6R327+Q9BVC4+Q9BPZ7); conditions: HEK293, dose 100-1000 nM, time 20.0 min
smiles,measurement,setting,value
COc1ccc(-c2ccc3c(N4CCOCC4)nc(N4C[C@@H](C)O[C@@H](C)C4)nc3n2)cc1CO [Ku-0063794],Activity,[1],90%
same,Activity,[2],117%
same,Activity,[3],99%
same,Activity,[4],92%
same,Activity,[5],75%
same,Activity,[6],89%
same,Activity,[7],86%
same,Activity,[8],89%
same,Activity,[9],72%
same,Activity,[10],92%
same,Activity,[11],75%
same,Activity,[12],81%
same,Activity,[13],75%
same,Activity,[14],92%
same,inhibition,MEF,Active
same,inhibition,mTORC2 (Homo sapiens),Active
